# Results pooled from the literature.
# Each line is one published result; the experiments were not run side by side.
# FGFR3 G697C: Fibroblast growth factor receptor 3 (FGFR3, Homo sapiens, UniProt P22607, G697C)
# FGFR3: Fibroblast growth factor receptor 3 (FGFR3, Homo sapiens, UniProt P22607)
Structure (SMILES),target,test,setting,remaining binding
CN1CCN(c2ccc(Nc3nccc(-c4cccc([N+](=O)[O-])c4)n3)cc2C(F)(F)F)CC1,FGFR3 G697C,binding,10 µM,63%
CN(C)c1nccc(-c2cnc3ncccn23)n1,FGFR3 G697C,binding,1 µM,99%
COc1ncc2cc3ccccc3nc2c1C#N,FGFR3,"cell-free assay, competition with immobilised ligand",5 µM,100%
COc1cnc(Nc2cccc(S(N)(=O)=O)c2)nc1N1CCN(c2ccccc2)CC1,FGFR3,"binding, competition with immobilised ligand",1 µM,98%
Nc1ncc2c(n1)-c1c([nH]c3ccc(C#CC4CC4)cc13)CCCC2,FGFR3 G697C,"binding, competition with immobilised ligand",1 µM,100%
N[C@@H]1CCN(c2nccc(-c3cnn4ncccc34)n2)C1,FGFR3 G697C,binding,1 µM,100%
O=C(NCCCN1CCOCC1)c1ccc(Nc2nccc(-c3cc4ccccc4s3)n2)cc1,FGFR3,"binding, competition with immobilised ligand",1 µM,94%
c1cnn2ncc(-c3ccnc(N4CCC45COC5)n3)c2c1,FGFR3 G697C,binding,1 µM,86%
Cc1cnc(Nc2ccc(C(=O)N3CCC(N4CCCC4)CC3)cc2)nc1-c1cc2ccccc2s1,FGFR3,"binding, competition with immobilised ligand",1 µM,23%
CC(=O)N1CCC(c2ccc(C(=O)NC(=N)N)cc2C(F)(F)F)CC1,FGFR3 G697C,"cell-free assay, competition with immobilised ligand",1 µM,98%
c1cncc(-c2cccc(Nc3nccc(NC4CCCCC4)n3)c2)c1,FGFR3,"binding, competition with immobilised ligand",10 µM,60%
CNC(=O)[C@@H]1CC[C@@H](n2c(-c3ccc4cnccc4c3)nc3ccc(C(=O)NCc4cccc(C(N)=O)c4)cc32)C1,FGFR3,"binding, competition with immobilised ligand",1 µM,100%
O=C(c1ccc(Nc2ncc(Cl)c(-c3cc4ccccc4s3)n2)cc1)N1CCC(N2CCCC2)CC1,FGFR3,"binding, competition with immobilised ligand",1 µM,38%
Cc1cc(-n2nc(Cc3cc(F)cc(C(F)(F)F)c3)nc2C)ccc1C(N)=O,FGFR3 G697C,"cell-free assay, competition with immobilised ligand",1 µM,100%
COc1ccnn2ncc(-c3ccnc(N(C)C)n3)c12,FGFR3,binding,1 µM,95%
Cn1nc(C(=O)NCc2ccc(C(=O)O)cc2)cc1-c1ccc2[nH]ccc2c1,FGFR3 G697C,"cell-free assay, competition with immobilised ligand",0.1 µM,82%
O=C(c1ccc(Nc2ncc(Cl)c(-c3ccc(Cl)s3)n2)cc1)N1CCC(N2CCCC2)CC1,FGFR3,"binding, competition with immobilised ligand",1 µM,19%
COCCOc1nc(-c2ccc(Cl)nc2)nc2c1CN(C(=O)c1ncn3ccccc13)CC2,FGFR3 G697C,"cell-free assay, competition with immobilised ligand",0.1 µM,100%
C[C@@H]1CCN(c2nccc(-c3cnn4ncccc34)n2)C1,FGFR3,binding,1 µM,90%
CCN1CCN(Cc2ccc(C(=O)Nc3ccc(C)c(Oc4ccc5c(c4)CC(=O)N5)c3)cc2C(F)(F)F)CC1,FGFR3,"binding, competition with immobilised ligand",1 µM,100%
COc1ccc2c(c1)O[C@@H](c1ccc(OC)c(OC)c1)C[C@H]2NC(=O)C1(c2ccc3c(c2)OC(F)(F)O3)CC1,FGFR3,"cell-free assay, competition with immobilised ligand",1 µM,89%
C=CC(=O)N1CCC(C(=O)NCC(=O)N2CCN(c3nc(-c4cnc(N)nc4C(F)F)nc(N4CCOCC4)n3)CC2)CC1,FGFR3 G697C,"binding, competition with immobilised ligand",1 µM,99%
COc1ccc2cc(OCC3(C(=O)O)CN(C(=O)c4ccc(F)cc4)C3)ccc2c1,FGFR3 G697C,"cell-free assay, competition with immobilised ligand",1 µM,88%
O=C(Nc1c[nH]nc1C(=O)NC1CCNCC1)c1cc(F)cc(F)c1,FGFR3 G697C,"binding, competition with immobilised ligand",1 µM,100%
CS(=O)(=O)c1cc(C2(NC(=O)c3cncc4c3cnn4-c3ccc(F)cc3)CC2)ccn1,FGFR3,"cell-free assay, competition with immobilised ligand",1 µM,100%
C[C@@H](c1ccc(-n2cnc3c(N)ncnc32)cc1)N1CCc2nn(C)c(Cc3ccccc3)c2C1=O,FGFR3,"binding, competition with immobilised ligand",0.1 µM,80%
O=C(NCC1CCOCC1)c1n[nH]cc1NC(=O)c1c(F)cccc1F,FGFR3 G697C,"binding, competition with immobilised ligand",1 µM,100%
FC(F)(F)Oc1cccc(-c2cnc3ccc(-c4ccncc4)nn23)c1,FGFR3,"cell-free assay, competition with immobilised ligand",5 µM,86%
O=C(NCCCN1CCOCC1)c1ccc(Nc2ncc(Cl)c(-c3ccc(Cl)s3)n2)cc1,FGFR3,"binding, competition with immobilised ligand",1 µM,41%
N#Cc1ccccc1CSc1nnc2c(n1)[nH]c1ccccc12,FGFR3,"binding, competition with immobilised ligand",10 µM,88%
CC1CCCN1c1nccc(-c2cnn3ncccc23)n1 (stereo not drawn),FGFR3,binding,1 µM,100%
C[C@@H]1CN(c2ccc3ncc(-c4ccc5[nH]nc(C6CC6)c5c4)n3n2)C[C@H](C)O1,FGFR3,"binding, competition with immobilised ligand",50 nM,100%
COc1cnc(Nc2cccc(S(N)(=O)=O)c2)nc1N1CCN(c2ccccc2)C(=O)C1,FGFR3,"binding, competition with immobilised ligand",1 µM,100%
O=C(c1ccc(Nc2nccc(-c3cc4ccccc4s3)n2)cc1)N1CCC(N2CCCC2)CC1,FGFR3,"binding, competition with immobilised ligand",1 µM,87%
CN(CCCC(F)(F)F)c1nccc(-c2cnn3ncccc23)n1,FGFR3,binding,1 µM,93%
C[C@@H](c1cccc(C#N)c1)n1cc(Cl)cc(C(N)=O)c1=N,FGFR3 G697C,"cell-free assay, competition with immobilised ligand",1 µM,79%
